{"source": "paper PMC10338367", "about": "(Heliyon, 2023)", "key": {"[1]": {"system": "normal human astrocytes (NHA)", "assay": "WST cell viability assay, NHA", "assay_type": "cell-based", "procedure,_shortened": "(§1)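 Cells (MEM, 10% FBS, 37 °C, 5% CO₂) were seeded at 3 × 10³/well and pre-incubated 24 h. They were treated with test compound at 0.16, 0.8, 4, 20 or 100 μM for 24, 48 or 72 h, with DMSO as vehicle control. WST-1 was then added for 4 h at 37 °C and absorbance read at 516 nm (reference 600 nm). Viability was taken relative to untreated cells and IC50 read from dose-response curves at each time; ≥3 independent experiments.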"}, "[2]": {"system": "LN229 human glioblastoma cells", "assay": "WST cell viability assay, LN229", "assay_type": "cell-based", "procedure,_shortened": "as §1"}, "[3]": {"system": "A172 human glioblastoma cells", "assay": "WST cell viability assay, A172", "assay_type": "cell-based", "procedure,_shortened": "as §1"}, "LN229 cells": {"system": "LN229 cells", "assay": "Flow cytometry analysis of cell cycle and apoptosis", "assay_type": "cell-based, human", "settings": "for G0-G1, percentage of cells: LN229, 4 μM", "procedure,_shortened": "(§2)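 Cells from MD Anderson were grown in MEM with 10% FBS, penicillin-streptomycin and 1% glutamine at 37 °C, 5% CO₂. About 1 × 10⁶ cells per 10-cm plate were exposed to test compound (4 or 10 μM) for 0, 24, 48 or 72 h. Cells were spun down, PBS-washed, fixed overnight (12 h) in chilled 70% ethanol and PI-stained. Sub-G1, G0/G1, S and G2/M fractions were measured; mean ± S.D. of three experiments, untreated controls at each time.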"}, "[4]": {"assay": "DPPH radical scavenging assay"}, "A172 cells": {"system": "A172 cells", "assay": "Flow cytometry analysis of cell cycle and apoptosis", "assay_type": "cell-based, human", "settings": "for G0-G1, percentage of cells / Sub G1, percentage of cells: A172, 4 μM", "procedure,_shortened": "as §2"}}}
{"molecule": "CCCN(C)CCc1c[nH]c2ccccc12", "note": "[MPT, Methylprophyl tryptamine, reference compound]", "values": [{"measurement": "IC50", "setting": "[1]; 24 h", "value": "490 ± 30", "unit": "nM"}, {"measurement": "IC50", "setting": "[1]; 48 h", "value": "470 ± 40", "unit": "nM"}, {"measurement": "IC50", "setting": "[1]; 72 h", "value": "450 ± 40", "unit": "nM"}, {"measurement": "IC50", "setting": "[2]; LN229, 24 h", "value": "448 ± 300", "unit": "nM"}, {"measurement": "IC50", "setting": "[2]; LN229, 48 h", "value": "447 ± 10", "unit": "nM"}, {"measurement": "IC50", "setting": "[2]; LN229, 72 h", "value": "440 ± 70", "unit": "nM"}, {"measurement": "IC50", "setting": "[3]; A172, 48 h", "value": "440 ± 130", "unit": "nM"}, {"measurement": "IC50", "setting": "[3]; A172, 72 h", "value": "430 ± 90", "unit": "nM"}]}
{"molecule": "COc1ccc(C(c2c(O)c3ccccc3oc2=O)c2c(O)c3ccccc3oc2=O)cc1", "note": "[HL, 3,3′-[(4-methoxyphenyl)methanediyl]bis(4-hydroxy-2Hchromen-2-one)]", "values": [{"measurement": "IC50", "setting": "[1]; 48 h", "value": "640 ± 60", "unit": "nM"}, {"measurement": "IC50", "setting": "[1]; Homo sapiens, Astrocyte, 24 h", "value": "3210 ± 40", "unit": "nM"}, {"measurement": "IC50", "setting": "[1]; Homo sapiens, Astrocyte, 72 h", "value": "220 ± 40", "unit": "nM"}, {"measurement": "cell cycle arrest, phase", "setting": "LN229 cells; LN229", "value": "arrested at G0/G1 phase"}, {"measurement": "G0-G1, percentage of cells", "setting": "LN229 cells; 24 h", "value": 70.33, "unit": "%"}, {"measurement": "G0-G1, percentage of cells", "setting": "LN229 cells; 48 h", "value": 61.70, "unit": "%"}, {"measurement": "G0-G1, percentage of cells", "setting": "LN229 cells; 72 h", "value": 41.11, "unit": "%"}, {"measurement": "Percentage of antioxidant activity (DPPH)", "setting": "[4]; 250 μM/mL", "value": "10.37 ± 0.08", "unit": "%"}, {"measurement": "Percentage of antioxidant activity (DPPH)", "setting": "[4]; 500 μM/mL", "value": "15.12 ± 0.03", "unit": "%"}, {"measurement": "Percentage of antioxidant activity (DPPH)", "setting": "[4]; 750 μM/mL", "value": "19.41 ± 0.02", "unit": "%"}, {"measurement": "Percentage of antioxidant activity (DPPH)", "setting": "[4]; 1000 μM/mL", "value": "25.62 ± 0.07", "unit": "%"}, {"measurement": "IC50", "setting": "[2]; LN229, 24 h", "value": 9550, "unit": "nM"}, {"measurement": "IC50", "setting": "[2]; LN229, 48 h", "value": "1780 ± 50", "unit": "nM"}, {"measurement": "IC50", "setting": "[2]; LN229, 72 h", "value": "850 ± 70", "unit": "nM"}, {"measurement": "cell cycle arrest, phase", "setting": "A172 cells; A172", "value": "cell cycle arrest was caused at G0/G1 phase"}, {"measurement": "G0-G1, percentage of cells", "setting": "A172 cells; 24 h", "value": 67.66, "unit": "%"}, {"measurement": "Sub G1, percentage of cells", "setting": "A172 cells; 48 h", "value": 6.48, "unit": "%"}, {"measurement": "G0-G1, percentage of cells", "setting": "A172 cells; 72 h", "value": 59.23, "unit": "%"}, {"measurement": "Sub G1, percentage of cells", "setting": "A172 cells; 72 h", "value": 4.55, "unit": "%"}, {"measurement": "IC50", "setting": "[3]; A172, 72 h", "value": 950, "unit": "nM"}, {"measurement": "IC50", "setting": "[3]; Homo sapiens, A 172, 24 h, A172, 24 h", "value": "2680 ± 190", "unit": "nM"}]}
{"molecule": "O=C1O[C@H]([C@@H](O)CO)C(O)=C1O", "note": "[Ascorbic acid, reference compound]", "values": [{"measurement": "Percentage of antioxidant activity (DPPH)", "setting": "[4]; 250 μM/mL", "value": "74.08 ± 0.04", "unit": "%"}, {"measurement": "Percentage of antioxidant activity (DPPH)", "setting": "[4]; 500 μM/mL", "value": "80.24 ± 0.01", "unit": "%"}, {"measurement": "Percentage of antioxidant activity (DPPH)", "setting": "[4]; 750 μM/mL", "value": "85.79 ± 0.1", "unit": "%"}, {"measurement": "Percentage of antioxidant activity (DPPH)", "setting": "[4]; 1000 μM/mL", "value": "92.059 ± 0.08", "unit": "%"}]}
